These results are taken from ChEMBL document CHEMBL3244390, “New antiarrhythmic agents. 1. Primary alpha-amino anilides” (J Med Chem, 1979).

The subject of data set [1] is Mus musculus. Kind of data set: Toxicity in Swiss albino mouse assessed as induction of loss of righting reflex at 100 mg/kg, sc relative to control. Type of data set: organism-based. On the set-up: dose 100 mg/kg, route subcutaneous. The settings on record: in vivo. The essentials: (§1)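 Single preliminary dose of 100 mg/kg. Mice (18–25 g) were watched for overt CNS toxicity signs, including convulsions, ataxia and loss of righting reflex, during the 20 min between treatment and exposure to CHCl3 vapor.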

For data set [2], the system named is Mus musculus. Kind of data set: Antiarrhythmic activity in Swiss albino mouse assessed as protection against chloroform-induced fibrillation at 100 mg/kg, sc relative to control. Type of data set: functional, Heart. The following applies: route subcutaneous. The essentials:
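Mice (18–25 g) were dosed and exposed to CHCl3 vapor 20 min later until respiration ceased. Presence or absence of ventricular fibrillation was judged through the opened thorax, and protection was scored as the fraction of animals free of fibrillation. A preliminary 100 mg/kg dose was used to estimate doses for the full screen.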

In data set [3] the test system is Mus musculus. Kind of data set: Antiarrhythmic activity in sc dosed Swiss albino mouse assessed as protection against chloroform-induced fibrillation relative to control. The data set is classed as functional. The settings on record: Heart. An outline of the steps: (§2)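 Mice (18–25 g) were dosed and observed for signs of toxicity. Twenty minutes after dosing they were exposed to CHCl3 vapor until respiration ceased, and ventricular fibrillation was scored by inspecting the opened thorax.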

In data set [4] the test system is Mus musculus. The data set can be described thus: Toxicity in Swiss albino mouse assessed as induction of ataxia at 100 mg/kg, sc relative to control. On the set-up: dose 100 mg/kg, route subcutaneous. Type of data set: organism-based. The settings on record: in vivo. An outline of the steps:
as §1

Data set [5] relates to Mus musculus. Kind of data set: Antiarrhythmic activity in sc dosed Swiss albino mouse assessed as protection against chloroform-induced fibrillation relative to lidocaine. The data set is classed as functional, Heart. The essentials:
as §2

Data set [6] relates to Mus musculus. The data set can be described thus: Toxicity in Swiss albino mouse assessed as induction of convulsions at 100 mg/kg, sc relative to control. The data set is classed as organism-based. Also noted: dose 100 mg/kg, route subcutaneous. The settings on record: in vivo. The essentials:
as §1

Data set [7] has as its system Canis familiaris. The data set can be described thus: Antiarrhythmic activity in coronary ligated dog assessed as reduction of ventricular ectopic beats to <5% of total ventricular beats at 0.5 mg/kg, iv measured for 5 mins relative to control. The data set is classed as functional, Canis lupus familiaris, Heart. Also noted: scale not given: the % may be the effect or the level left.

For data set [8], the system named is Canis familiaris. Kind of data set: Antiarrhythmic activity in coronary ligated dog assessed as reduction of ventricular rates at 0.5 mg/kg, iv measured for 5 mins relative to control. Type of data set: functional, Canis lupus familiaris, Heart.
Data set [9] has as its system Canis familiaris. Kind of data set: Antiarrhythmic activity in iv dosed coronary ligated dog assessed as concentration required to reduce ventricular ectopic beats to <5% of total ventricular beats measured for 5 mins. Type of data set: functional, Canis lupus familiaris, Heart. The essentials: (§3)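 Clearing was defined as less than 5% ectopic beats for 5 min, and the infusion was shut off at clearing or when toxicity appeared. Doses are in mmol/kg, reported as means with standard deviations over the experiments.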

The subject of data set [10] is Canis familiaris. Kind of data set: Antiarrhythmic activity in coronary ligated dog assessed as reduction of mean arterial blood pressure at 0.5 mg/kg, iv measured for 5 mins relative to control. The data set is classed as functional, Canis lupus familiaris, Artery.
The subject of data set [11] is Canis familiaris. The data set can be described thus: Toxicity in iv dosed coronary ligated dog assessed as concentration required to cause mortality. The data set is classed as organism-based, Canis lupus familiaris. The following applies: in vivo. The essentials:
(§4)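 Dogs with ventricular arrhythmias from coronary artery ligation (Harris method) received drug by infusion, with the ectopic beat incidence monitored. Clearing was defined as less than 5% ectopic beats for 5 min. Infusion was stopped at clearing or when toxicity was observed. The dose was recorded at the time of the endpoint. Mortality was noted, including death after the end of infusion.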

Data set [12] concerns Canis familiaris. The data set can be described thus: Toxicity in iv dosed coronary ligated dog assessed as concentration required to cause convulsions. Type of data set: organism-based, Canis lupus familiaris. The settings on record: in vivo. An outline of the steps:
as §3

For data set [13], the system named is Canis familiaris. The data set can be described thus: Toxicity in iv dosed coronary ligated dog assessed as concentration required to cause mortality measured 87 mins after end of infusion. Type of data set: organism-based, Canis lupus familiaris. The settings on record: in vivo, 1.45 h. The essentials: as §4
Data set [14] is described as follows: Half life in dog. The data set is classed as ADME, organism-based, Canis lupus familiaris. The following applies: in vivo.
Data set [15] can be described thus: Half life in human. The data set is classed as ADME, organism-based. The settings on record: in vivo.
The nature of data set [16]: Oral bioavailability in dog. The following applies: in vivo. The data set is classed as ADME, organism-based, Canis lupus familiaris.

Structures are written as SMILES.

Turning to `CCc1cccc(CC)c1NC(=O)C(N)CC.Cl` (stereo unspecified), the Activity in the data set on Mus musculus [1] is 0%; in the data set with Mus musculus [2], 100%; in the data set with Mus musculus [4], 100%; with Mus musculus [6] it was 100%. In the data set with Mus musculus [3], the median effective dose (ED50) (commonly the dose that gives a 50% effect, or the effect in half of the subjects) turned out to be 230 µmol/kg. Further, in the data set with Mus musculus [5], the “Ratio ED50” value was 1.2.

`Cc1cccc(C)c1NC(=O)C(N)c1ccccc1.Cl` (stereo unspecified): the Activity is reported as 100% in the data set with Mus musculus [1], 80% in the data set with Mus musculus [2], 100% in the data set with Mus musculus [4] and 100% with Mus musculus [6]. Moreover, the ED50 in the data set with Mus musculus [3] is 220 µmol/kg. The “Ratio ED50” value in the data set on Mus musculus [5] was 1.2.

`Cc1cc(C)c(NC(=O)CN)c(C)c1.Cl`: the Activity with Mus musculus [1] worked out at 0%; with Mus musculus [2], 10%; with Mus musculus [4], 100%; in the data set on Mus musculus [6], 80%. The median effective dose (ED50) in the data set on Mus musculus [3] was determined as 790 µmol/kg. Also, the “Ratio ED50” value in the data set with Mus musculus [5] is on record as 0.3.

Take `CCc1cccc(CC)c1NC(=O)C(C)N.Cl` (stereo unspecified): the Activity with Canis familiaris [7] turned out to be 2%; in the data set on Mus musculus [1] it was 0%; with Canis familiaris [8] it was 124 bpm; with Mus musculus [2] it was 20%; with Canis familiaris [9], 0.26 mmol/kg; in the data set with Mus musculus [4], 100%. Further, the Activity in the data set on Canis familiaris [10] was 140 Torr; with Canis familiaris [11], 0.45 mmol/kg; with Mus musculus [6], 10%; in the data set with Canis familiaris [12], 0.23 mmol/kg. For the same compound, the ED50 in the data set with Mus musculus [3] was 530 µmol/kg. The “Ratio ED50” value with Mus musculus [5] is listed as 0.5.

For `Cc1cccc(C)c1NC(=O)CN.Cl`, the Activity amounted to 0% in the data set on Canis familiaris [7]; 0% in the data set with Mus musculus [1]; 123 bpm in the data set with Canis familiaris [8]; 10% in the data set with Mus musculus [2]; 0.48 mmol/kg in the data set with Canis familiaris [9]; 0% in the data set with Mus musculus [4]. Besides, the Activity in the data set on Canis familiaris [13] came out at 0.56 mmol/kg; with Canis familiaris [10], 85 Torr; with Mus musculus [6] it was 0%; with Canis familiaris [12], 0.48 mmol/kg. For the same compound, the ED50 in the data set on Mus musculus [3] was 900 µmol/kg. Moreover, in the data set with Mus musculus [5], the “Ratio ED50” value turned out to be 0.3. The half-life (usually the time needed for the level to fall by half in the phase considered) in data set [14] is 222 min.

For the compound `CCN(CC)CC(=O)Nc1c(C)cccc1C.Cl`, the Activity in the data set with Canis familiaris [7] turned out to be 4%; with Mus musculus [1] it was 100%; in the data set with Canis familiaris [8], 133 bpm; in the data set on Mus musculus [2], 100%; in the data set on Canis familiaris [9], 0.21 mmol/kg; with Mus musculus [4] it was 100%. Also, the Activity in the data set on Canis familiaris [10] came out at 101 Torr; with Mus musculus [6] it was 100%; with Canis familiaris [12], 0.27 mmol/kg. Besides, in the data set on Mus musculus [3], the median effective dose (ED50) is 260 µmol/kg.

With `CCC(N)C(=O)Nc1c(C)cccc1C.Cl` (stereo unspecified), the half-life in data set [14] is 90 min.

Take `Cc1cccc(C)c1NC(=O)[C@H](C)N.Cl`: the Activity was 0% with Canis familiaris [7]; 0% in the data set on Mus musculus [1]; 99 bpm in the data set on Canis familiaris [8]; 0% in the data set on Mus musculus [2]; 0.11 mmol/kg in the data set on Canis familiaris [9]; 0% in the data set on Mus musculus [4]. Further, the Activity in the data set with Canis familiaris [10] turned out to be 85 Torr; in the data set with Mus musculus [6], 0%. Besides, the ED50 in the data set with Mus musculus [3] came to 3100 µmol/kg. Moreover, the “Ratio ED50” value with Mus musculus [5] is on record as 0.1.

Consider `CCc1cccc(C)c1NC(=O)CN.Cl`, for which the Activity with Mus musculus [1] was 0%; with Mus musculus [2], 20%; in the data set with Mus musculus [4], 100%; with Mus musculus [6], 0%. Besides, the 50% effective dose (ED50) in the data set with Mus musculus [3] is 1300 µmol/kg. Further, the “Ratio ED50” value in the data set on Mus musculus [5] came out at 0.2.

Take `Cc1cccc(C)c1NC(=O)[C@@H](C)N.Cl`: the Activity came out at 0% with Canis familiaris [7]; 0% in the data set on Mus musculus [1]; 123 bpm in the data set on Canis familiaris [8]; 10% in the data set on Mus musculus [2]; 0.31 mmol/kg with Canis familiaris [9]; 70% with Mus musculus [4]. In addition, the values for the Activity in the data set on Canis familiaris [10], with Mus musculus [6] and in the data set with Canis familiaris [12] were 105 Torr, 0% and 0.21 mmol/kg, respectively. The ED50 in the data set on Mus musculus [3] turned out to be 930 µmol/kg. Moreover, in the data set with Mus musculus [5], the “Ratio ED50” value was 0.3.

Take `CCc1cccc(CC)c1NC(=O)CN.Cl`: the Activity in the data set with Mus musculus [1] was determined as 0%; in the data set on Mus musculus [2], 10%; in the data set with Mus musculus [4] it was 100%; in the data set on Mus musculus [6], 0%. The ED50 in the data set on Mus musculus [3] stood at 1200 µmol/kg. The “Ratio ED50” value in the data set on Mus musculus [5] is recorded as 0.2.

For the compound `Cc1cccc(C)c1NC(=O)C(C)N.Cl` (racemic) [TOCAINIDE HYDROCHLORIDE], the Activity in the data set on Canis familiaris [7] was 2%; with Mus musculus [1] it was 0%; with Canis familiaris [8] it was 148 bpm; with Mus musculus [2], 20%; in the data set with Canis familiaris [9], 0.32 mmol/kg; with Mus musculus [4], 10%. In addition, the Activity in the data set on Canis familiaris [10] stood at 108 Torr; in the data set with Mus musculus [6], 0%; in the data set on Canis familiaris [12], 0.3 mmol/kg. Besides, the half-life is 660 min in data set [15] and 282 min in data set [14]. For the same compound, the ED50 in the data set with Mus musculus [3] worked out at 1300 µmol/kg. In the data set on Mus musculus [5], the “Ratio ED50” value was 0.2. Moreover, the bioavailability (as a rule, the share of a dose that reaches the circulation, judged against a reference dose that is usually intravenous) in data set [16] came out at 80%.
